pIC50: −log10 of the molar value.
Legend:
[1] = Prodrug conversion in THF/PBS buffer assessed as H2S release concentration at 0.1 mM in presence of TCEP after 20 mins by methylene blue staining based UV-Vis spectrophotometric method; type: ADME; details: 100 µM
B16 = assay: Antiproliferative activity against mouse B16 cells assessed as reduction in cell viability after 72 hrs by MTT assay; details: B16, 72 h
MCF7 = assay: Antiproliferative activity against human MCF7 cells assessed as reduction in cell viability after 72 hrs by MTT assay; details: MCF7, 72 h
HepG2 [2] = assay: Antiproliferative activity against human HepG2 cells assessed as reduction in cell viability after 72 hrs by MTT assay; details: HepG2, 72 h
[3] = Cytotoxicity against human PBMC cells assessed as cell viability after 72 hrs by MTT assay
K562 [4] = assay: Antiproliferative activity against human K562 cells assessed as reduction in cell viability after 72 hrs by MTT assay; details: K562, 72 h
L02 = assay: Cytotoxicity against human L02 cells assessed as cell viability after 72 hrs by MTT assay; details: L02, 72 h
HCT-116 = assay: Antiproliferative activity against human HCT-116 cells assessed as reduction in cell viability after 72 hrs by MTT assay; details: HCT-116, 72 h
HepG2 [5] = assay: Induction of cell cycle arrest in human HepG2 cells assessed as accumulation at G1 phase at 1 uM after 48 hrs by propidium iodide staining based flow cytometric analysis (reference value: 49.46 to 50.3%); type: functional
How it was run: (§1)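 HepG2 cells were treated with 0, 0.50, 1.0 or 2.0 test agent for 48 h. Cells were washed in cold PBS and fixed in 70% ethanol at −20 °C overnight. DNA-content distribution was measured by flow cytometry. Mean ± SD, three independent experiments.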

HepG2 [6] = assay: Induction of cell cycle arrest in human HepG2 cells assessed as accumulation at G2 phase at 2 uM after 48 hrs by propidium iodide staining based flow cytometric analysis (reference value: 16.48 to 16.97%); type: functional
K562 [7] = assay: Induction of cell cycle arrest in human K562 cells assessed as accumulation at G2 phase at 2 uM after 48 hrs by propidium iodide staining based flow cytometric analysis (reference value: 10.96 to 12.03%); type: functional
HepG2 [8] = assay: Induction of cell cycle arrest in human HepG2 cells assessed as accumulation at G1 phase at 0.5 uM after 48 hrs by propidium iodide staining based flow cytometric analysis (reference value: 49.46 to 50.3%); type: functional; how it was run: as §1
HepG2 [9] = assay: Induction of cell cycle arrest in human HepG2 cells assessed as accumulation at S phase at 0.5 uM after 48 hrs by propidium iodide staining based flow cytometric analysis (reference value: 33.22 to 33.58%); type: functional
HepG2 [10] = assay: Induction of cell cycle arrest in human HepG2 cells assessed as accumulation at G2 phase at 0.5 uM after 48 hrs by propidium iodide staining based flow cytometric analysis (reference value: 16.48 to 16.97%); type: functional; how it was run: as §1
HepG2 [11] = assay: Induction of cell cycle arrest in human HepG2 cells assessed as accumulation at S phase at 1 uM after 48 hrs by propidium iodide staining based flow cytometric analysis (reference value: 33.22 to 33.58%); type: functional
HepG2 [12] = assay: Induction of cell cycle arrest in human HepG2 cells assessed as accumulation at G1 phase at 2 uM after 48 hrs by propidium iodide staining based flow cytometric analysis (reference value: 49.46 to 50.3%); type: functional; how it was run: as §1
K562 [13] = assay: Induction of cell cycle arrest in human K562 cells assessed as accumulation at S phase at 0.5 uM after 48 hrs by propidium iodide staining based flow cytometric analysis (reference value: 44.73 to 45.96%); type: functional
K562 [14] = assay: Induction of cell cycle arrest in human K562 cells assessed as accumulation at G2 phase at 1 uM after 48 hrs by propidium iodide staining based flow cytometric analysis (reference value: 10.96 to 12.03%); type: functional
K562 [15] = assay: Induction of cell cycle arrest in human K562 cells assessed as accumulation at G1 phase at 2 uM after 48 hrs by propidium iodide staining based flow cytometric analysis (reference value: 43.24 to 43.37%); type: functional
K562 [16] = assay: Induction of cell cycle arrest in human K562 cells assessed as accumulation at S phase at 2 uM after 48 hrs by propidium iodide staining based flow cytometric analysis (reference value: 44.73 to 45.96%); type: functional
HepG2 [17] = assay: Induction of cell cycle arrest in human HepG2 cells assessed as accumulation at G2 phase at 1 uM after 48 hrs by propidium iodide staining based flow cytometric analysis (reference value: 16.48 to 16.97%); type: functional; how it was run: as §1
K562 [18] = assay: Induction of cell cycle arrest in human K562 cells assessed as accumulation at G1 phase at 1 uM after 48 hrs by propidium iodide staining based flow cytometric analysis (reference value: 43.24 to 43.37%); type: functional
HepG2 [19] = assay: Induction of cell cycle arrest in human HepG2 cells assessed as accumulation at S phase at 2 uM after 48 hrs by propidium iodide staining based flow cytometric analysis (reference value: 33.22 to 33.58%); type: functional
K562 [20] = assay: Induction of cell cycle arrest in human K562 cells assessed as accumulation at G2 phase at 0.5 uM after 48 hrs by propidium iodide staining based flow cytometric analysis (reference value: 10.96 to 12.03%); type: functional
K562 [21] = assay: Induction of cell cycle arrest in human K562 cells assessed as accumulation at S phase at 1 uM after 48 hrs by propidium iodide staining based flow cytometric analysis (reference value: 44.73 to 45.96%); type: functional
K562 [22] = assay: Induction of cell cycle arrest in human K562 cells assessed as accumulation at G1 phase at 0.5 uM after 48 hrs by propidium iodide staining based flow cytometric analysis (reference value: 43.24 to 43.37%); type: functional

Row | Drug metabolism [1] [µM] | pIC50 (B16) | pIC50 (MCF7) | pIC50 (HepG2 [2]) | pIC50 (K562 [4]) | pIC50 (HCT-116) | Structure (SMILES) | pIC50 [3] | pIC50 (L02) | also measured
1 | 15 | < 4.30 | 4.75 | 5.27 | 5.34 | 4.37 | C=C1C(=O)[C@]23[C@H](OC(=O)CCC(=O)OCCOc4ccc(-c5cc(=S)ss5)cc4)[C@H]1CC[C@H]2[C@@]12CO[C@@]3(O)[C@@H](O)[C@@H]1C(C)(C)CC[C@@H]2O | < 4.30 | 4.47 | –
2 | 15 | 4.56 | 4.83 | 5.35 | 5.66 | 4.56 | C=C1C(=O)[C@]23[C@H](OC(=O)CCC(=O)OCCCOc4ccc(-c5cc(=S)ss5)cc4)[C@H]1CC[C@H]2[C@@]12CO[C@@]3(O)[C@@H](O)[C@@H]1C(C)(C)CC[C@@H]2O | < 4.30 | 4.58 | –
3 | 15 | < 4.30 | 4.78 | 5.23 | 5.38 | – | C=C1C(=O)[C@]23[C@H](OC(=O)CCCC(=O)OCCCOc4ccc(-c5cc(=S)ss5)cc4)[C@H]1CC[C@H]2[C@@]12CO[C@@]3(O)[C@@H](O)[C@@H]1C(C)(C)CC[C@@H]2O | < 4.30 | 4.39 | –
4 | 15 | < 4.30 | < 4.30 | 5.00 | 4.87 | < 4.30 | C=C1C(=O)[C@]23[C@H](OC(=O)CCCC(=O)OCCCCCCO[C@H]4CCC(C)(C)[C@H]5[C@H](O)[C@]6(O)OC[C@@]45[C@@H]4CC[C@H]5C(=C)C(=O)[C@]46[C@@H]5OC(=O)CCCC(=O)OCCCCCCOc4ccc(-c5cc(=S)ss5)cc4)[C@H]1CC[C@H]2[C@@]12CO[C@@]3(O)[C@@H](O)[C@@H]1C(C)(C)CC[C@@H]2O | < 4.30 | < 4.30 | –
5 | – | 4.60 | 4.86 | 5.05 | – | 4.93 | C=C1C(=O)[C@]23[C@H](O)[C@H]1CC[C@H]2[C@@]12CO[C@]3(O)[C@@H](O)[C@@H]1C(C)(C)CC[C@@H]2O [ORIDONIN] | < 4.30 | 4.67 | Activity (HepG2 [5]): 61.88%; Activity (HepG2 [6]): 5.8%; Activity (K562 [7]): 6.62%; Activity (HepG2 [8]): 57.11%; Activity (HepG2 [9]): 29.64%; Activity (HepG2 [10]): 13.25%; Activity (HepG2 [11]): 27.54%; Activity (HepG2 [12]): 68%; Activity (K562 [13]): 44.1%; Activity (K562 [14]): 5.79%; Activity (K562 [15]): 60.6%; Activity (K562 [16]): 32.78%; Activity (HepG2 [17]): 10.54%; Activity (K562 [18]): 55.67%; Activity (HepG2 [19]): 26.2%; Activity (K562 [20]): 9.81%; Activity (K562 [21]): 38.54%; Activity (K562 [22]): 46.09%
6 | – | < 4.30 | < 4.30 | 5.03 | 5.05 | < 4.30 | C=C1C(=O)[C@]23[C@H](OC(=O)CCCC(=O)OCCCCCCOc4ccc(-c5cc(=S)ss5)cc4)[C@H]1CC[C@H]2[C@@]12CO[C@@]3(O)[C@@H](O)[C@@H]1C(C)(C)CCC2=O | < 4.30 | < 4.30 | –
7 | – | < 4.30 | 4.59 | 5.12 | 5.06 | < 4.30 | C=C1C(=O)[C@]23[C@H](OC(=O)CCC(=O)OCCOc4ccc(-c5cc(=S)ss5)cc4)[C@H]1CC[C@H]2[C@@]12CO[C@@]3(O)[C@@H](O)[C@@H]1C(C)(C)CCC2=O | < 4.30 | 4.40 | –
8 | – | 4.59 | 4.81 | 4.98 | 5.38 | 4.97 | C=C1C(=O)[C@]23[C@H](O)[C@H]1CC[C@H]2[C@@]12CO[C@@]3(O)[C@@H](O)[C@@H]1C(C)(C)CCC2=O | < 4.30 | 4.54 | –
9 | – | < 4.30 | 4.80 | 5.45 | 5.23 | 4.43 | C=C1C(=O)[C@]23[C@H](OC(=O)CCCC(=O)OCCCOc4ccc(-c5cc(=S)ss5)cc4)[C@H]1CC[C@H]2[C@@]12CO[C@@]3(O)[C@@H](O)[C@@H]1C(C)(C)CC[C@@H]2OC(C)=O | < 4.30 | 4.47 | –
10 | – | < 4.30 | 4.56 | 5.12 | 5.24 | 4.46 | C=C1C(=O)[C@]23[C@H](OC(=O)CCCC(=O)OCCOc4ccc(-c5cc(=S)ss5)cc4)[C@H]1CC[C@H]2[C@@]12CO[C@@]3(O)[C@@H](O)[C@@H]1C(C)(C)CCC2=O | < 4.30 | 4.38 | –

Reference: ChEMBL document CHEMBL4706489, “Hydrogen sulfide releasing oridonin derivatives induce apoptosis through extrinsic and intrinsic pathways” (Eur J Med Chem, 2020)
